Experimental data taken from ChEMBL document CHEMBL1144404, “Aminoimidazolylmethyluracil analogues as potent inhibitors of thymidine phosphorylase and their bioreductive nitroimidazolyl prodrugs” (J Med Chem, 2005).

B1: Thymidine phosphorylase (Escherichia coli K-12), P07650 (protein)
chain: MFLAQEIIRKKRDGHALSDEEIRFFINGIRDNTISEGQIAALAMTIFFHDMTMPERVSLTMAMRDSGTVLDWKSLHLNGPIVDKHSTGGVGDVTSLMLGPMVAACGGYIPMISGRGLGHTGGTLDKLESIPGFDIFPDDNRFREIIKDVGVAIIGQTSSLAPADKRFYATRDITATVDSIPLITASILAKKLAEGLDALVMDVKVGSGAFMPTYELSEALAEAIVGVANGAGVRTTALLTDMNQVLASSAGNAVEVREAVQFLTGEYRNPRLFDVTMALCVEMLISGKLAKDDAEARAKLQAVLDNGKAAEVFGRMVAAQKGPTDFVENYAKYLPTAMLTKAVYADTEGFVSEMDTRALGMAVVAMGGGRRQASDTIDYSVGFTDMARLGDQVDGQRPLAVIHAKDENNWQEAAKAVKAAIKLADKAPESTPTVYRRISE
B2: Thymidine phosphorylase (Homo sapiens), P19971 (protein)
chain: MAALMTPGTGAPPAPGDFSGEGSQGLPDPSPEPKQLPELIRMKRDGGRLSEADIRGFVAAVVNGSAQGAQIGAMLMAIRLRGMDLEETSVLTQALAQSGQQLEWPEAWRQQLVDKHSTGGVGDKVSLVLAPALAACGCKVPMISGRGLGHTGGTLDKLESIPGFNVIQSPEQMQVLLDQAGCCIVGQSEQLVPADGILYAARDVTATVDSLPLITASILSKKLVEGLSALVVDVKFGGAAVFPNQEQARELAKTLVGVGASLGLRVAAALTAMDKPLGRCVGHALEVEEALLCMDGAGPPDLRDLVTTLGGALLWLSGHAGTQAQGAARVAAALDDGSALGRFERMLAAQGVDPGLARALCSGSPAERRQLLPRAREQEELLAPADGTVELVRALPLALVLHELGAGRSRAGEPLRLGVGAELLVDVGQRLRRGTPWLRVHRDGPALSGPQSRALQEALVLSDRAPFAAPSPFAELVLPPQQ

Key:
[1] = substrate: O=c1[nH]c(=O)n([C@H]2C[C@H](O)[C@@H](CO)O2)cc1[N+](=O)[O-]; experiment: (§1) Vmax against Escherichia coli thymidine phosphorylase
Outline: (§2)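 Continuous UV assay at 355 nm and 25 °C in 0.2 mL of 0.1 M potassium phosphate pH 7.4, using recombinant E. coli TP (ca. 0.00883 units per assay) added to start the reaction. Substrate is thymidine or 5-nitro-2'-deoxyuridine; phosphorolysis to 5-nitrouracil followed (εM 13300 M-1 cm-1 for substrate).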

[2] = substrate: Cc1cn([C@H]2C[C@H](O)[C@@H](CO)O2)c(=O)[nH]c1=O; experiment: as §1; outline: as §2
[3] = substrate: O=c1[nH]c(=O)n([C@H]2C[C@H](O)[C@@H](CO)O2)cc1[N+](=O)[O-]; experiment: Michaelis-Menten constant against Escherichia coli thymidine phosphorylase; outline: as §2
[4] = substrate: O=c1[nH]c(=O)n([C@H]2C[C@H](O)[C@@H](CO)O2)cc1[N+](=O)[O-]; experiment: Vmax against human thymidine phosphorylase
Outline: (§3)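 Recombinant human TP expressed in V79 Chinese hamster cells, 0.065 absorbance unit per assay. Continuous spectrophotometric assay at 355 nm, 25 °C, 0.1 M phosphate buffer pH 7.4, 0.2 mL total volume, with 5-nitro-2'-deoxyuridine as substrate; kinetic constants from initial rates.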

[5] = substrate: O=c1[nH]c(=O)n([C@H]2C[C@H](O)[C@@H](CO)O2)cc1[N+](=O)[O-]; experiment: Michaelis-Menten constant against human thymidine phosphorylase; outline: as §3

Protein | Vmax [1] [mM/min] | Vmax [2] [mM/min] | Km [3] [µM] | Vmax [4] [mM/min] | Km [5] [µM]
B1 | 0.013 | 1.15 | 230 |  | 
B2 |  |  |  | 0.0086 | 160
